Data on twelve compounds can be found in paper PMC7818638 (ACS Omega, 2021).

One data set has as its system HepG2. Briefly: Antiproliferative. Type of data set: cell-based. The note with it: Homo sapiens, HepG2, read-out: HepG2 IC50 ± SD. In short, it runs like this:
(§1)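 Test compounds are screened by MTT assay against human hepatoblastoma HepG2 cells and murine BALB/3T3 fibroblasts, with doxorubicin as the reference drug. Dose–response curves are plotted from the results. IC50 is taken as the concentration needed to kill half the cell population. Values are the mean of three independent experiments.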

Data set [1] has as its system BALB/3T3 (murine fibroblast). Briefly: Cytotoxicity toward normal cell line BALB/3T3, MTT assay. In kind it is cell-based. The note with it: for toxicity on the normal cell line (BALAB/3T3): statement in words; for IC50: Mus musculus, BALB/3T3, read-out: BALAB/3T3 IC50 ± SD. In short, it runs like this:
as §1
Background: Tetrazolium assays rely on reduction of a dye to a coloured formazan, in cell work by metabolically active cells.

In brackets after ≈: the same amount, converted by molar mass.

On to `Cc1c(-c2cc(-c3ccccc3)c(C#N)c(N)n2)nnn1-c1ccc(Br)cc1` [Compound 3, 2-Amino-6-(1-(4-bromophenyl)-5-methyl-1H-1,2,3-triazol-4-yl)-4-phenylnicotinonitrile], for which, in the data set with HepG2, the IC50 turned out to be 17.2 ± 0.83 µg/mL (≈ 40 µM). For `Cc1c(-c2cc(-c3cn(-c4ccccc4)nc3-c3nnn(-c4ccc(Br)cc4)c3C)c(C#N)c(N)n2)nnn1-c1ccc(Br)cc1` [Compound 6, 2-Amino-6-(1-(4-bromophenyl)-5-methyl-1H-1,2,3-triazol-4-yl)-4-(3-(1-(4-bromophenyl)-5-methyl-1H-1,2,3-triazol-4-yl)-1-phenyl-1H-pyrazol-4-yl)nicotinonitrile], in data set [1], the “toxicity on the normal cell line (BALAB/3T3)” value is reported as “no toxicity”. Besides, the IC50 in the data set with HepG2 was found to be 0.64 ± 0.14 µg/mL (≈ 0.873 µM).

With `Cc1c(-c2cc(-c3cn(-c4ccccc4)nc3-c3nnn(-c4cccc([N+](=O)[O-])c4)c3C)c(C#N)c(N)n2)nnn1-c1ccc(Br)cc1` [Compound 7, 2-Amino-6-(1-(4-bromophenyl)-5-methyl-1H-1,2,3-triazol-4-yl)-4-(3-(5-methyl-1-(3-nitrophenyl)-1H-1,2,3-triazol-4-yl)-1-phenyl-1H-pyrazol-4-yl)nicotinonitrile], in data set [1], the “toxicity on the normal cell line (BALAB/3T3)” value is “no toxicity”. Besides, in the data set on HepG2, the IC50 was 1.08 ± 0.94 µg/mL (≈ 1.54 µM). As to `COc1cc(-c2cc(-c3nnn(-c4ccc(Br)cc4)c3C)nc(N)c2C#N)ccc1O` [Compound 8, 2-Amino-6-(1-(4-bromophenyl)-5-methyl-1H-1,2,3-triazol-4-yl)-4-(4-hydroxy-3-methoxyphenyl)nicotinonitrile], the IC50 with HepG2 was determined as 9.65 ± 0.37 µg/mL (≈ 20.2 µM).

Regarding `Cc1c(-c2cc(-c3ccco3)c(C#N)c(N)n2)nnn1-c1ccc(Br)cc1` [Compound 9, 2-Amino-6-(1-(4-bromophenyl)-5-methyl-1H-1,2,3-triazol-4-yl)-4-(furan-2-yl)nicotinonitrile], the IC50 in the data set on HepG2 came to 11.15 ± 0.01 µg/mL (≈ 26.5 µM). Take `CCOC(=O)c1c(-c2ccccc2)cc(-c2nnn(-c3ccc(Br)cc3)c2C)nc1N` [Compound 10, Ethyl 2-Amino-6-(1-(4-bromophenyl)-5-methyl-1H-1,2,3-triazol-4-yl)-4-phenylnicotinate]: the values for the IC50 (in data set [1]; with HepG2) were 76.72 ± 0.24 µg/mL (≈ 160 µM) and 23.2 ± 0.45 µg/mL (≈ 48.6 µM), respectively.

As to `CCOC(=O)c1c(-c2ccc(OC)cc2)cc(-c2nnn(-c3ccc(Br)cc3)c2C)nc1N` [Compound 11, Ethyl 2-Amino-6-(1-(4-bromophenyl)-5-methyl-1H-1,2,3-triazol-4-yl)-4-(4-methoxyphenyl)nicotinate], the IC50 in the data set with HepG2 was 16.7 ± 0.83 µg/mL (≈ 32.8 µM).

For `CCOC(=O)c1c(-c2cn(-c3ccccc3)nc2-c2nnn(-c3ccc(Br)cc3)c2C)cc(-c2nnn(-c3ccc(Br)cc3)c2C)nc1N` [Compound 13, Ethyl 2-Amino-6-(1-(4-bromophenyl)-5-methyl-1H-1,2,3-triazol-4-yl)-4-(3-(1-(4-bromophenyl)-5-methyl-1H-1,2,3-triazol-4-yl)-1-phenyl-1H-pyrazol-4-yl)nicotinate], the results for the IC50 (in data set [1]; in the data set on HepG2) were 61.24 ± 0.21 µg/mL (≈ 78.5 µM) and 6.24 ± 0.71 µg/mL (≈ 8 µM), respectively. `CCOC(=O)c1c(-c2cn(-c3ccccc3)nc2-c2nnn(-c3cccc([N+](=O)[O-])c3)c2C)cc(-c2nnn(-c3ccc(Br)cc3)c2C)nc1N` [Compound 14, Ethyl 2-Amino-6-(1-(4-bromophenyl)-5-methyl-1H-1,2,3-triazol-4-yl)-4-(3-(5-methyl-1-(3-nitrophenyl)-1H-1,2,3-triazol-4-yl)-1-phenyl-1H-pyrazol-4-yl)nicotinate]: in the data set with HepG2, the IC50 was 9.54 ± 0.05 µg/mL (≈ 12.8 µM).

Regarding `CCOC(=O)c1c(-c2ccc(O)c(OC)c2)cc(-c2nnn(-c3ccc(Br)cc3)c2C)nc1N` [Compound 15, Ethyl 2-Amino-6-(1-(4-bromophenyl)-5-methyl-1H-1,2,3-triazol-4-yl)-4-(4-hydroxy-3-methoxyphenyl)nicotinate], the IC50 amounted to 18.3 ± 1.81 µg/mL (≈ 35 µM) in data set [1] and 11.3 ± 0.95 µg/mL (≈ 21.6 µM) with HepG2. As for `CCOC(=O)c1c(-c2ccco2)cc(-c2nnn(-c3ccc(Br)cc3)c2C)nc1N` [Compound 16, Ethyl 2-Amino-6-(1-(4-bromophenyl)-5-methyl-1H-1,2,3-triazol-4-yl)-4-(furan-2-yl)nicotinate], in the data set with HepG2, the IC50 came to 13.24 ± 0.12 µg/mL (≈ 28.3 µM). For the compound `COc1cccc2c1C(=O)c1c(O)c3c(c(O)c1C2=O)C[C@@](O)(C(=O)CO)C[C@@H]3O[C@H]1C[C@H](N)[C@H](O)[C@H](C)O1` [doxorubicin, reference compound], the IC50 with HepG2 is 3.56 ± 0.46 µg/mL (≈ 6.55 µM).
